How the values were obtained:
DU-145 cells = assay: Growth inhibition of DU-145 prostate cancer cells; format: cell-based; conditions: read-out: IC50, growth inhibition of DU-145 cells; human prostate cancer cell line DU-145
CSNK1D = CSNK1D (Homo sapiens, UniProt P48730); assay: KINOMEscan primary screen binding; conditions: 10 μM; lower numbers indicate stronger hits
Procedure, shortened: (§1)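 Test compound profiled as a single-concentration primary binding screen across a panel of 100 kinases by the KINOMEscan service, at 10 μM. Binding interactions were reported as % Ctrl, with lower values indicating stronger hits. A selectivity score, S(35), was also calculated across the panel.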

panel of 100 kinases = assay: KINOMEscan selectivity over kinase panel; format: binding; conditions: KINOMEscan panel of 100 kinases, 10 μM
Pim1 = Pim1 (Homo sapiens, UniProt P11309); assay: KINOMEscan primary screen binding; conditions: 10 μM; lower numbers indicate stronger hits
Chain of Pim1 (P11309 whole entry): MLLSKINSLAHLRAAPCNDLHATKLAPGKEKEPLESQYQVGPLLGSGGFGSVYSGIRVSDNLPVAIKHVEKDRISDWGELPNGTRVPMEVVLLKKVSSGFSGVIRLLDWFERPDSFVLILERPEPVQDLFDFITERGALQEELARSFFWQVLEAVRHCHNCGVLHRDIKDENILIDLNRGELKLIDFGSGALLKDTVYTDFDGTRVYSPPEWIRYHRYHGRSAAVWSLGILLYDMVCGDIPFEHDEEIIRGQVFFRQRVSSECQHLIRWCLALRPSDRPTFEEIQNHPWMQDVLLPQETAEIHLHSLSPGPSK
Procedure, shortened: as §1

Pim3 = Pim3 (Homo sapiens, UniProt Q86V86); assay: KINOMEscan primary screen binding; conditions: 10 μM; lower numbers indicate stronger hits
Procedure, shortened: as §1

Chain of CSNK1D (P48730 whole entry): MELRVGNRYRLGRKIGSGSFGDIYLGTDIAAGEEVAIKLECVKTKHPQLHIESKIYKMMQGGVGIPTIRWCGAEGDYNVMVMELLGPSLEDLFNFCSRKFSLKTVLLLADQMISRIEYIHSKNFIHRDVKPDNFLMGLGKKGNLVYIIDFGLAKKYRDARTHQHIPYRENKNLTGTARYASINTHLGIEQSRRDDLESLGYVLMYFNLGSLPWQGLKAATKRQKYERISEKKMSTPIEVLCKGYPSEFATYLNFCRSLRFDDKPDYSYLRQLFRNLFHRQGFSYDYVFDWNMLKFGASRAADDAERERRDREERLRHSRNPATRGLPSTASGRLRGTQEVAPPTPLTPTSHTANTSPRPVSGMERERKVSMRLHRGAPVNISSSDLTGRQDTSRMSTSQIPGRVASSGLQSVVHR

| IC50 (DU-145 cells) | % Ctrl CSNK1D (CSNK1D) | selectivity score S(35) (panel of 100 kinases) | % Ctrl Pim1 (Pim1) | % Ctrl Pim3 (Pim3) | Structure (SMILES) |
| --- | --- | --- | --- | --- | --- |
| 3.21 µM | – | – | – | – | CC(C)C(C)OC1CC(=O)CC2C(=O)c3c(O)ccc(O)c3C(=O)C12 (stereo not drawn) [Compound 7] |
| 2.02 µM | – | – | – | – | CC(C)(C)OC1CC(O)CC2C(=O)c3c(O)ccc(O)c3C(=O)C12 (stereo not drawn) [Compound 9] |
| – | 30 % control | 0.022 | 34 % control | 36 % control | O=C1C2=C(C(=O)c3c(O)ccc(O)c31)[C@@H](O)[C@@H](O)[C@@H](O)C2 [Compound 4] |
